Compound activity deposited in PubChem BioAssay by several laboratories.
HTR5A inv ag = HTR5A inverse agonists in luminescence cell assay, primary screen, counter-screen for OPRM1-OPRD1 heterodimer inverse agonist project, full-deck HTS; HTR5A cell line, inverse agonism; inhibition, % at 9.3 µM; 0.083% of 340,000 active; AID 504634, 2011; in the data active = inhibition mostly above about 23%, no sharp cut-off; inactive = mostly below about 18%
HTR5A ag ctr = HTR5A agonists in luminescence cell assay, primary screen, counter-screen for OPRM1-OPRD1 heterodimer agonist project, full-deck HTS; 5-hydroxytryptamine receptor 5A (Homo sapiens), P47898; cell-based; activation, % at 9.3 µM; 0.61% of 340,000 active; AID 504692, 2011; in the data active = activation mostly above about 9.5%, no sharp cut-off; inactive = mostly below about 7.6%
DAGLB inh = DAGLB lipase inhibitors, primary screen, biochemical, fluorescence, HTS; Diacylglycerol lipase-beta (Homo sapiens), Q8NCG7; HEK293T DAGLB membrane lysate, EnzChek fluorogenic substrate; inhibition, % at 5.17 µM; 0.059% of 340,000 active; AID 504411, 2011; in the data active = inhibition above about 34%
Arr AP2 block = inhibitors of beta-arrestin/AP2 binding, primary screen, biochemical, GPCR trafficking, flow cytometry. 0.31% of 340,000 active. inhibition, % at 10 µM. FITC-arrestin peptide / GST-AP2 beads; AP2 beta2 appendage carries R879A mutation;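 active = inhibition above a set limit, near 3 SD of compounds lacking own fluorescence, cut at about 54% in these data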
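System: GST-tagged AP2 beta2-adaptin appendage (R879A) on 4 µm glutathione beads / Reagent: FITC-arrestin peptide, 50 nM / Detection: HyperCyt-sampled flow cytometry, FL1 channel, ex 488/em 535 nm / Timing: 12 min plus 1 h, RT / Buffer or medium: PBS plus Tween 20 (0.05%) and BSA (0.1%)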
OPRM1-OPRD1 inv = inverse agonists of MOR-DOR heterodimerization, primary screen, cell-based, luminescence. cell-based MOR-DOR heterodimer luminescence, inverse agonism. Mu-type opioid receptor (Homo sapiens) + Delta-type opioid receptor (Homo sapiens), …. inhibition, % at 9.3 µM. 0.21% of 340,000 active; in the data active = inhibition above about 22%, passing the limit was not always enough
Target sequence (P35372 whole entry, looked up): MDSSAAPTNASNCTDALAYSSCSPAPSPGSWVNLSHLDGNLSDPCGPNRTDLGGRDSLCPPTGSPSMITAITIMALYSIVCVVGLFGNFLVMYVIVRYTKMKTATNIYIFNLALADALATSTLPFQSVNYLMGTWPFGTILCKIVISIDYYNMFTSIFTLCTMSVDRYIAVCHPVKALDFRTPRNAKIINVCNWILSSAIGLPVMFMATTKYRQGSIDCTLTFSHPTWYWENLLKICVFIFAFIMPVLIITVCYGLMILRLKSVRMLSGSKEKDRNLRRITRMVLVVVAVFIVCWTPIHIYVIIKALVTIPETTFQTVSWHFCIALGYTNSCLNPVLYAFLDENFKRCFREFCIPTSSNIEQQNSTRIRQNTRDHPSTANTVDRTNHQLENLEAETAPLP
Target sequence (P41143 whole entry, looked up): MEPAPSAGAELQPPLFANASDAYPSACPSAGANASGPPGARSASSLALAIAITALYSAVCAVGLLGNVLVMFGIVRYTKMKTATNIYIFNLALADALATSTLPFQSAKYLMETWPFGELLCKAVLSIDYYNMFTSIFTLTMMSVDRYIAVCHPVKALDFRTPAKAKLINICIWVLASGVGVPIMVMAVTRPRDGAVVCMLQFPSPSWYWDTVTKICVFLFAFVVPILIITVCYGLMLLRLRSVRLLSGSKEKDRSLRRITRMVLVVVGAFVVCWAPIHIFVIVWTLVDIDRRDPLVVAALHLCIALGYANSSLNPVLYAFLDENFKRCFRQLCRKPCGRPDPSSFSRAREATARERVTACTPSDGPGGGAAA
MOR-DOR ag = agonists of OPRM1-OPRD1 heterodimerization, primary screen, cell-based, luminescence | Mu-type opioid receptor (Homo sapiens) + Delta-type opioid receptor (Homo sapiens), … | cells | activation, % at 9.3 µM | 0.3% of 340,000 active | AID 504326, 2011; in the data active = activation above about 18%
MOR-DOR inv conf = inverse agonists of MOR-DOR heterodimerization, confirmation, cell-based, luminescence. 20% of 580 active. shares compounds with OPRM1-OPRD1 inv. inhibition, % at 9.3 µM. cells expressing OPRM1/OPRD1 heterodimer; in the data active = inhibition above about 32%
HTR5A inv ctr2 = HTR5A inverse agonists, counter-screen for OPRM1-OPRD1 inverse agonist project, cell-based, luminescence | shares compounds with OPRM1-OPRD1 inv | HTR5A-expressing cells, inverse agonism | inhibition, % at 9.3 µM | 580 tested, under 10 active; call rule not given here
Hits are given with their value; n = inactive; x = not tested or not shown. Compounds with a hit are over-represented: about 1.4% of the library has one in this group of screens.

SMILES	HTR5A inv ag	HTR5A ag ctr	DAGLB inh	Arr AP2 block	OPRM1-OPRD1 inv	MOR-DOR ag	MOR-DOR inv conf	HTR5A inv ctr2
CNC(=S)NNC(=O)c1sc2cc(C(F)(F)F)cnc2c1-c1ccccn1	n	n	n	n	31	n	n	n
CN(CC(=O)NCc1cccs1)CC(=O)Nc1ccccc1Cl	x	x	n	x	x	x	x	x
Cc1cnn(CCC(=O)NNC(=S)Nc2ccc(F)cc2)c1	n	n	n	n	31	n	40	n
O=CN1Cc2[nH]c3ccccc3c2N(c2ccc(Cl)cc2)C1=O	n	n	n	n	44	n	n	n
CCOC(=O)c1ccc(-n2c(N)c(C(=O)NCc3ccco3)sc2=S)cc1	n	n	n	n	30	n	n	n
CN(C)CC1CC/C(=C\c2ccc(O)cc2)C1=O (stereo unspecified)	n	n	n	n	41	n	n	n
CC(=O)N(C)c1ccc(N=C2C(=O)Nc3ccccc32)cc1	n	n	n	n	57	n	n	n
C[C@H](CO)N1C[C@H](C)[C@@H](CN(C)S(=O)(=O)c2ccc(F)cc2)OCc2cn(nn2)CCCC1=O	x	x	n	x	x	x	x	x
O=C(N[C@@H]1C/C=C\C[C@H](CC(=O)N(CCO)Cc2ccccc2)C(=O)NC[C@@H](c2ccccc2)OC1=O)OCC1c2ccccc2-c2ccccc21	n	n	n	n	n	n	x	x
O=C(CCC(=O)OCC(=O)c1ccc(Cl)cc1Cl)Nc1cccc2cccnc12	n	n	n	n	55	n	n	n
CC(=O)c1ccc(OCC(=O)Nc2ccc3c(c2)OCO3)cc1	x	x	n	x	x	x	x	x
O=C1Nc2ccc(Cl)cc2C12Nc1ccccc1-c1nnc(SCc3ccccc3F)nc1O2 (stereo unspecified)	n	n	n	n	50	n	n	n
CCC(C)c1ccc(O)c(NC(=S)NC(=O)c2cccnc2)c1 (stereo unspecified)	n	n	n	n	47	n	n	n
Cc1cccc2c1NC(=O)C2=Nc1ccc(Cl)cc1	n	n	n	n	55	n	45	n
COc1ccc(NC(=S)Nc2nc(CC(=O)Nc3ccccc3OC)cs2)cc1	n	n	n	n	36	n	n	n
Cc1cc(C(=O)NNc2ccc(F)cc2)no1	n	n	n	n	36	n	n	n
COc1cc(Br)c(/C=C/c2ccc3cccc(O)c3n2)cc1OC	n	n	n	n	n	n	x	x
O=C(/C=C/c1ccccc1)C1=C(O)C(=O)N(CCO)C1c1cccc([N+](=O)[O-])c1 (stereo unspecified)	x	x	x	n	x	x	x	x
Cc1ccc(NC(=S)NNc2ncc(C(F)(F)F)cc2Cl)c(C)c1	n	n	n	n	49	n	n	n
O=C(NCc1ccccn1)C1CCN(C2CCN(Cc3cccc(F)c3)CC2)CC1	x	x	n	x	x	x	x	x
CN(C)S(=O)(=O)c1cccc(C(=O)Nc2ccccc2[N+](=O)[O-])c1	n	n	n	n	34	n	n	n
CCn1c(=O)c2[nH]c(SC)nc2n(CC)c1=O	x	x	n	x	x	x	x	x
Cc1ccc(N=C2C(=O)Nc3ccc(Br)cc32)cc1	n	n	n	n	n	n	x	x
COc1ccc(NS(=O)(=O)c2ccc(F)c(Cl)c2)cn1	n	n	n	n	n	n	x	x
O=S1(=O)N=C(N=Nc2c(O)[nH]c3ccccc23)c2ccccc21	n	n	n	n	25	n	n	n
